Experimental data as given in ChEMBL document CHEMBL3526116, “Toxicological evaluation of acyl glucuronides of nonsteroidal anti-inflammatory drugs using human embryonic kidney 293 cells stably expressing human UDP-glucuronosyltransferase and human hepatocytes” (Drug Metab Dispos, 2011).

What was measured:
[1] = molecular target: T1, UDP-glucuronosyltransferase 1A3 (Homo sapiens, UniProt P35503); experiment: Activity of human UGT1A3 expressed in HEK293 cells assessed as enzyme-mediated compound formation per 2 x 10^5 cells treated with ketoprofen at 1 mM measured at 24 hrs by LC-MS/MS analysis; format: ADME, cell-based; conditions: hek293, 24 h, 1000 µM
T1 sequence (P35503 whole entry): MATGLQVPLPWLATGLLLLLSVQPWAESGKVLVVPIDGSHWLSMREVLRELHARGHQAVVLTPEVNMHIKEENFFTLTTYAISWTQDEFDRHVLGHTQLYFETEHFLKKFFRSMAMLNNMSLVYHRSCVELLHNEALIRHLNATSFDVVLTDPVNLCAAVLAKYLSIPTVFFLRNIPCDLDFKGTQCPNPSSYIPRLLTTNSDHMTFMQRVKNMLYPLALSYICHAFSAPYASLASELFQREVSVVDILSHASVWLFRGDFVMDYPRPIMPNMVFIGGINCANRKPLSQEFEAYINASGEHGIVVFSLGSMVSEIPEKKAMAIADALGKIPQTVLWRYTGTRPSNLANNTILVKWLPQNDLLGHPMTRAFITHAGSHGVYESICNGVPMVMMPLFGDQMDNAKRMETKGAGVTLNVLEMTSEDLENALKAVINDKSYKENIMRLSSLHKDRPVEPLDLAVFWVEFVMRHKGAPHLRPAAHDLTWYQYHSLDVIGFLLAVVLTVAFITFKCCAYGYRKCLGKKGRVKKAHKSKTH
How it was run: (§1)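 HEK293 stably expressing human UGT1A3 (G418-selected), 2 x 10^5 cells/well in 1 mL DMEM with 0.5% FBS, exposed immediately to drug for 6, 12 or 24 h; DMSO ≤0.1% final. Cells and medium separated by centrifugation, cell fraction resuspended in PBS; aliquots mixed 1:1 with methanol/acetic acid (100:1), spun, supernatant analysed by LC-MS/MS. Triplicate determinations, mean ± SD.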

Hepatocyte [2] = experiment: Drug level in human hepatocytes assessed per 2 x 10^5 cells treated with ketoprofen at 1 mM measured at 6 hrs by LC-MS/MS analysis in absence of acyl glucuronidation inhibitor (-)-borneol; format: ADME, cell-based; conditions: 1000 µM
[3] = Drug level in cell culture medium treated with ketoprofen at 1 mM measured at 6 hrs by LC-MS/MS analysis in absence of acyl glucuronidation inhibitor (-)-borneol; format: physicochemical; conditions: 1000 µM
[4] = Drug level in cell culture medium treated with ketoprofen at 1 mM measured at 6 hrs by LC-MS/MS analysis in presence of acyl glucuronidation inhibitor (-)-borneol; format: physicochemical; conditions: 1000 µM
Nucleic Acid [5] = experiment: Ratio of drug level in human hepatocytes to HEK293 cells expressing UGT1A3 treated with ketoprofen at 1 mM; format: ADME, cell-based, Hepatocyte; conditions: 1000 µM
How it was run: (§2)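 Acyl glucuronide in cell fraction (pmol/2 x 10^5 cells) by LC-MS/MS after 6 h exposure in human hepatocytes without (-)-borneol, set against HEK/UGT1A3 cells (2 x 10^5 cells/well, DMEM with 0.5% FBS) exposed to the same drug level; cells pelleted at 3000 x g, resuspended in PBS, extracted with methanol/acetic acid.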

[6] = molecular target: T1, UDP-glucuronosyltransferase 1A3; experiment: Activity of human UGT1A3 expressed in HEK293 cells assessed as enzyme-mediated compound formation in cell culture medium treated with ketoprofen at 1 mM measured at 6 to 24 hrs by LC-MS/MS analysis; format: ADME, cell-based; conditions: hek293, 1000 µM; how it was run: as §1
[7] = molecular target: T1, UDP-glucuronosyltransferase 1A3; experiment: Activity of human UGT1A3 expressed in HEK293 cells assessed as enzyme-mediated compound formation in cell culture medium treated with ketoprofen at 1 mM by LC-MS/MS analysis; format: ADME, cell-based; conditions: hek293, 1000 µM, TDE = time-dependent effect; how it was run: as §1
Hepatocyte [8] = experiment: Drug level in human hepatocytes assessed per 2 x 10^5 cells treated with ketoprofen at 1 mM measured at 6 hrs by LC-MS/MS analysis in presence of acyl glucuronidation inhibitor (-)-borneol; format: ADME, cell-based; conditions: 1000 µM
[9] = molecular target: T1, UDP-glucuronosyltransferase 1A3; experiment: Activity of human UGT1A3 expressed in HEK293 cells assessed as enzyme-mediated compound formation per 2 x 10^5 cells treated with naproxen at 1 mM measured at 24 hrs by LC-MS/MS analysis; format: ADME, cell-based; conditions: hek293, 24 h, 1000 µM; how it was run: as §1
[10] = Drug level in cell culture medium treated with naproxen at 1 mM measured at 6 hrs by LC-MS/MS analysis in absence of acyl glucuronidation inhibitor (-)-borneol; format: physicochemical; conditions: 1000 µM
[11] = Drug level in cell culture medium treated with naproxen at 1 mM measured at 6 hrs by LC-MS/MS analysis in presence of acyl glucuronidation inhibitor (-)-borneol; format: physicochemical; conditions: 1000 µM
Nucleic Acid [12] = experiment: Ratio of drug level in human hepatocytes to HEK293 cells expressing UGT1A3 treated with naproxen at 1 mM; format: ADME, cell-based, Hepatocyte; conditions: 1000 µM; how it was run: as §2
[13] = molecular target: T1, UDP-glucuronosyltransferase 1A3; experiment: Activity of human UGT1A3 expressed in HEK293 cells assessed as enzyme-mediated compound formation in cell culture medium treated with naproxen at 1 mM measured at 6 to 24 hrs by LC-MS/MS analysis; format: ADME, cell-based; conditions: hek293, 1000 µM; how it was run: as §1
[14] = molecular target: T1, UDP-glucuronosyltransferase 1A3; experiment: Activity of human UGT1A3 expressed in HEK293 cells assessed as enzyme-mediated compound formation in cell culture medium treated with naproxen at 1 mM by LC-MS/MS analysis; format: ADME, cell-based; conditions: hek293, 1000 µM, TDE = time-dependent effect; how it was run: as §1
Hepatocyte [15] = experiment: Drug level in human hepatocytes assessed per 2 x 10^5 cells treated with naproxen at 1 mM measured at 6 hrs by LC-MS/MS analysis in presence of acyl glucuronidation inhibitor (-)-borneol; format: ADME, cell-based; conditions: 1000 µM
Hepatocyte [16] = experiment: Drug level in human hepatocytes assessed per 2 x 10^5 cells treated with naproxen at 1 mM measured at 6 hrs by LC-MS/MS analysis in absence of acyl glucuronidation inhibitor (-)-borneol; format: ADME, cell-based; conditions: 1000 µM
[17] = molecular target: T1, UDP-glucuronosyltransferase 1A3; experiment: Activity of human UGT1A3 expressed in HEK293 cells assessed as enzyme-mediated compound formation per 2 x 10^5 cells treated with diclofenac at 0.1 mM measured at 24 hrs by LC-MS/MS analysis; format: ADME, cell-based; conditions: hek293, 24 h, 100 µM; how it was run: as §1
Hepatocyte [18] = experiment: Drug level in human hepatocytes assessed per 2 x 10^5 cells treated with diclofenac at 0.1 mM measured at 6 hrs by LC-MS/MS analysis in absence of acyl glucuronidation inhibitor (-)-borneol; format: ADME, cell-based; conditions: 100 µM
[19] = Drug level in cell culture medium treated with diclofenac at 0.1 mM measured at 6 hrs by LC-MS/MS analysis in absence of acyl glucuronidation inhibitor (-)-borneol; format: physicochemical; conditions: 100 µM
[20] = Drug level in cell culture medium treated with diclofenac at 0.1 mM measured at 6 hrs by LC-MS/MS analysis in presence of acyl glucuronidation inhibitor (-)-borneol; format: physicochemical; conditions: 100 µM
[21] = molecular target: T1, UDP-glucuronosyltransferase 1A3; experiment: Activity of human UGT1A3 expressed in HEK293 cells assessed as enzyme-mediated compound formation in cell culture medium treated with diclofenac at 0.1 mM measured at 6 to 24 hrs by LC-MS/MS analysis; format: ADME, cell-based; conditions: hek293, 100 µM; how it was run: as §1
[22] = molecular target: T1, UDP-glucuronosyltransferase 1A3; experiment: Activity of human UGT1A3 expressed in HEK293 cells assessed as enzyme-mediated compound formation in cell culture medium treated with diclofenac at 0.1 mM by LC-MS/MS analysis; format: ADME, cell-based; conditions: hek293, 100 µM, TDE = time-dependent effect; how it was run: as §1
Hepatocyte [23] = experiment: Drug level in human hepatocytes assessed per 2 x 10^5 cells treated with diclofenac at 0.1 mM measured at 6 hrs by LC-MS/MS analysis in presence of acyl glucuronidation inhibitor (-)-borneol; format: ADME, cell-based; conditions: 100 µM

With `CC(C(=O)O[C@@H]1O[C@H](C(=O)O)[C@@H](O)[C@H](O)[C@H]1O)c1cccc(C(=O)c2ccccc2)c1` (stereo partly drawn) the Drug metabolism [1] was 0.2 pmol, the Drug metabolism (Hepatocyte [2]) was 6.8 pmol and the Drug metabolism [3] was 436.8 pmol/mL. For the same molecule, the Drug metabolism [4] was 54.9 pmol/mL, the Ratio (Nucleic Acid [5]) was 6 and the Drug metabolism [6] was 6.3 pmol/mL. For the same molecule, the Drug metabolism [7] was “tde” and the Drug metabolism (Hepatocyte [8]) was 1.7 pmol.
`COc1ccc2cc([C@H](C)C(=O)O[C@@H]3O[C@H](C(=O)O)[C@@H](O)[C@H](O)[C@H]3O)ccc2c1` showed a Drug metabolism [9] of 4.5 pmol, a Drug metabolism [10] of 1323.9 pmol/mL and a Drug metabolism [11] of 393.7 pmol/mL. For the same molecule, the Ratio (Nucleic Acid [12]) was 6, the Drug metabolism [13] was 137 pmol/mL and the Drug metabolism [14] was “tde”. It also gave a Drug metabolism (Hepatocyte [15]) of 10.3 pmol and a Drug metabolism (Hepatocyte [16]) of 33.6 pmol.
Molecule `O=C(Cc1ccccc1Nc1c(Cl)cccc1Cl)O[C@@H]1O[C@H](C(=O)O)[C@@H](O)[C@H](O)[C@H]1O` has a Drug metabolism [17] of 3.8 pmol, a Drug metabolism (Hepatocyte [18]) of 59.6 pmol and a Drug metabolism [19] of 2816.1 pmol/mL. For the same molecule, the Drug metabolism [20] was 610.5 pmol/mL, the Drug metabolism [21] was 104 pmol/mL and the Drug metabolism [22] was “tde”. It also gave a Drug metabolism (Hepatocyte [23]) of 15.1 pmol.
